Test results published in ChEMBL document CHEMBL1140735, “Structure-activity relationships of C6-uridine derivatives targeting plasmodia orotidine monophosphate decarboxylase” (J Med Chem, 2008).

Experiments:
Plasmodium falciparum [1] = experiment: Antimalarial activity against Plasmodium falciparum 3D7; type: functional, organism-based
Method in brief: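 Parasites grown in human O+ erythrocytes in RPMI 1640 with 10% human serum and 50 µM hypoxanthine. Compounds from 10 mg/mL DMSO stocks were serially 2-fold diluted and added to culture at 2% hematocrit and 2% parasitemia. Incubation was 48 h at 37 °C under 95% N2/3% CO2/2% O2.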

CHO = experiment: Cytotoxicity against CHO cells; type: cell-based; details: Cricetulus griseus
Method in brief: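 CHO cells in RPMI 1640 with 10% fetal calf serum, 25 mM HEPES and gentamicin were grown to 50% confluency. Compounds from 10 mg/mL DMSO stocks were added as a serial dilution series, with DMSO-only controls. After 48 h, MTT was added for 1 h and formazan dissolved in DMSO. Absorbance at 650 nm; IC50 by nonlinear regression of dose–response.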

[2] = Inhibition of Plasmodium vivax ODCase
Method in brief: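 Calorimetric assay of P. vivax ODCase: enzyme (50 or 70 nM) was mixed with inhibitor (40–250 µM) in 50 mM Tris with 1 mM DTT, and activity was started by a single OMP injection to a final 12 µM. Competitive Ki was determined. For time-dependent inactivation, 50 µM enzyme was incubated at 25 °C in Tris pH 8.0 with 37.5–75 mM inhibitor for 1–48 h, then diluted 1000-fold and assayed.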

[3] = Inhibition of Plasmodium falciparum ODCase
[4] = Stability assessed as half life of hydrolysis; type: physicochemical
[5] = Inhibition of Methanobacterium thermoautotrophicum ODCase; parameters: species or system Methanothermobacter thermautotrophicus
[6] = test system: Methanothermobacter thermautotrophicus
Plasmodium falciparum [7] = test system: Plasmodium falciparum

SMILES | IC50 (Plasmodium falciparum [1]) [µM] | IC50 (CHO) [µM] | other results
[N-]=[N+]=Nc1cc(=O)[nH]c(=O)n1[C@@H]1O[C@H](CO)[C@@H](O)[C@H]1O | 1230 | > 1500 | –
Nc1cc(=O)[nH]c(=O)n1[C@@H]1O[C@H](CO)[C@@H](O)[C@H]1O | > 1500 | > 1500 | –
N#Cc1cc(=O)[nH]c(=O)n1[C@@H]1O[C@H](CO)[C@@H](O)[C@H]1O | 446 | > 1500 | –
Cc1cc(=O)[nH]c(=O)n1[C@@H]1O[C@H](CO)[C@@H](O)[C@H]1O | 530 | > 1160 | –
CN(C)c1cc(=O)[nH]c(=O)n1[C@@H]1O[C@H](CO)[C@@H](O)[C@H]1O | 31.7 | 68.3 | –
Cc1cc(=O)[nH]c(=O)n1[C@@H]1O[C@H](COP(=O)(O)O)[C@@H](O)[C@H]1O | – | – | Ki [2]: 22.4 µM; Ki [3]: 34.1 µM
N#Cc1cc(=O)[nH]c(=O)n1[C@@H]1O[C@H](COP(=O)(O)O)[C@@H](O)[C@H]1O | – | – | half-life [4]: 300 min; Ki [2]: 62 µM
O=c1cc(I)n([C@@H]2O[C@H](CO)[C@@H](O)[C@H]2O)c(=O)[nH]1 | 6.2 | 366 | –
CNc1cc(=O)[nH]c(=O)n1[C@@H]1O[C@H](CO)[C@@H](O)[C@H]1O | 28.5 | 71.9 | –
[N-]=[N+]=Nc1cc(=O)[nH]c(=O)n1[C@@H]1O[C@H](COP(=O)(O)O)[C@@H](O)[C@H]1O | – | – | Ki [5]: 190 nM; KI [6]: 0.63 µM; Kinact [6]: 61.2 h⁻¹; KI (Plasmodium falciparum [7]): 7.3 µM; Kinact (Plasmodium falciparum [7]): 0.35 h⁻¹; Ki [3]: 2 µM
